# PAD4 inh = blocks human protein arginine deiminase 4 | 330,000 compounds, 0.41% hits | recombinant PAD4, RCA probe fluorescence polarization | inhibition, % at 6.36 µM | Q9UM07;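 active = percent inhibition above a cutoff equal to the mean of all tested compounds plus 3 SD, cut at about 15% in these data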;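 also: 0% = PAD4 with RCA probe and DMSO and 100% = probe without PAD4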
# Rin1 Abl inh = human Rin1-Abl interaction inhibition; P00519+Q13671; TR-FRET Rin1/Abl binding, biochemical; inhibition, % at 7.35 µM; 360,000 compounds, 0.4% hits; in the data active = inhibition above about 5%, passing the limit was not always enough
# Target sequence (P00519 whole entry, looked up): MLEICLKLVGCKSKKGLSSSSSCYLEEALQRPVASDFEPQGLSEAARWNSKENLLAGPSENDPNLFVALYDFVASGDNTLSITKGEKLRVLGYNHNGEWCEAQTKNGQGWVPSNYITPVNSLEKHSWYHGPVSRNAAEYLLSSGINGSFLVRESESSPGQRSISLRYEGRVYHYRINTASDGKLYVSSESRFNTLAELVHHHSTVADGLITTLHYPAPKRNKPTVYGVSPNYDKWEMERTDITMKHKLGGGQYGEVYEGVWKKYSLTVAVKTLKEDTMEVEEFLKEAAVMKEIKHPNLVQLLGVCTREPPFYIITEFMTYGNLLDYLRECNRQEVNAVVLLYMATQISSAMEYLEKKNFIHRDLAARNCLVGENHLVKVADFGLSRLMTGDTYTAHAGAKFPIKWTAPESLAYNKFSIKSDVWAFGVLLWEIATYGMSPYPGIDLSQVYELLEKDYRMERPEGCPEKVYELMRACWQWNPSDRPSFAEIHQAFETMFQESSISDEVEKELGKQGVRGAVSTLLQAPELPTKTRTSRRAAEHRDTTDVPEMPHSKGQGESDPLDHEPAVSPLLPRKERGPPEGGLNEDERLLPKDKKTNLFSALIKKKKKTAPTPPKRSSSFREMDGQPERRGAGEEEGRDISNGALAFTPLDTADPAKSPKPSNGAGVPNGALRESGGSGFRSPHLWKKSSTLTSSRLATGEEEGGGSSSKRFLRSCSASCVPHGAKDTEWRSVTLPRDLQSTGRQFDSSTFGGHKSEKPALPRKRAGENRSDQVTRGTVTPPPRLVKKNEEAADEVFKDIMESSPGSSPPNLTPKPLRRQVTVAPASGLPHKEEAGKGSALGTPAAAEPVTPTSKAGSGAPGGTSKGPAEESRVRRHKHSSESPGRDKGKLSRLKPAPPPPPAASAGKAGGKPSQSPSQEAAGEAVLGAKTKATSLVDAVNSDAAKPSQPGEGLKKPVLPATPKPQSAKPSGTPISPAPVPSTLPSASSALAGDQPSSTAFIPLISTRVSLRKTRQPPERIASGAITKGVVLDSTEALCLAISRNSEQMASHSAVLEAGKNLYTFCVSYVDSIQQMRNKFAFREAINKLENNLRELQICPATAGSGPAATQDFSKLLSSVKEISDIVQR
# Target sequence (Q13671 whole entry, looked up): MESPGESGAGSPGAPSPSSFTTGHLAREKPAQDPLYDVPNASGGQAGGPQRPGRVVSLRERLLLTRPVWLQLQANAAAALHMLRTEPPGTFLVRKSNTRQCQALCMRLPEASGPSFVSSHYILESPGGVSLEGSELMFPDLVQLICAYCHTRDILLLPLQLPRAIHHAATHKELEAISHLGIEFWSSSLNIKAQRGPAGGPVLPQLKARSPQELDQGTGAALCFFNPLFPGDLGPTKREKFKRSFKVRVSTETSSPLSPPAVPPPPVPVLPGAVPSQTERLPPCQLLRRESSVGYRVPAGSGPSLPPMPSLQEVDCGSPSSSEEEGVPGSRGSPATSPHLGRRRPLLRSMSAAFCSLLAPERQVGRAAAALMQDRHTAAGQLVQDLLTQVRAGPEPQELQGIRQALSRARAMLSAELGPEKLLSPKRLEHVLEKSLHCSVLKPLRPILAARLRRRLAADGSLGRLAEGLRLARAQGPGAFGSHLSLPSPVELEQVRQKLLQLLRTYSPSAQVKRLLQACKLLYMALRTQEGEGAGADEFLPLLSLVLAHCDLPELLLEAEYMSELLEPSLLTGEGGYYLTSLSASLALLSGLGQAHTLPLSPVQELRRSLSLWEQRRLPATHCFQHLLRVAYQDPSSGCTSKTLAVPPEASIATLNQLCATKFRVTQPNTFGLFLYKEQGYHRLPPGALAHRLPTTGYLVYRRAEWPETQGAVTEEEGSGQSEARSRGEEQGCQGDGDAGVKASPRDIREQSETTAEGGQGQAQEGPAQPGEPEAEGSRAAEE
# UBC9 SUMO inh = blocks human SUMOylation mediated by UBC9 | inhibition, % at 35 µM | 290,000 compounds, 0.36% hits | P63279 | AID 2006 | HTRF SUMOylation assay, SAE1/SAE2 + UBC9, in vitro; in the data active = inhibition above about 50%, passing the limit was not always enough
# GSTO1 inh = counter-screen for RBBP9 inhibitors: inhibitors of human GSTO1; P78417; recombinant GSTO1, activity-based probe fluorescence polarization; inhibition, % at 5.96 µM; 300,000 compounds, 1.1% hits; AID 1974;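 active = inhibition above the campaign mean inhibition plus 3 SD, cut at about 35% in these data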;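 also: 0% = GSTO1-1 with DMSO and 100% = wells lacking GSTO1-1 enzyme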
# Apaf-1 inh = inhibitors of human Apaf-1 apoptosome; O14727; reconstituted apoptosome caspase-3 activity, DEVD-Rh110 fluorescence; inhibition, % at 20 µM; 330,000 compounds, 0.71% hits; AID 489030; active = inhibition of at least 40% at 20 µM;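 also: plate controls were DMSO wells for no effect and DEVD-CHO caspase inhibitor wells for full effect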
#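 System: reconstituted apoptosome with Apaf-1, cytochrome c, caspase-9, procaspase-3, dATP; Signal: Rh110 fluorescence intensity; Schedule: 30 min compound preincubation, 50 min activation, room temperature; Reagent: cytochrome c trigger plus (Z-DEVD)2-Rh110 caspase-3 substrate.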
# UBC13 inh = blocks human UBC13 polyubiquitin chain formation. TR-FRET. inhibition, % at 20 µM. 330,000 compounds, 0.47% hits. AID 485273; in the data active = inhibition above about 45%, passing the limit was not always enough
# Apaf-1 inh conf2 = Apaf-1 inhibition, single-dose confirmed. shares compounds with Apaf-1 inh. reconstituted apoptosome, caspase-3 DEVD-Rh110 fluorescence. inhibition, % at 20 µM. 1,800 compounds, 25% hits. AID 504614;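 active = mean inhibition of at least 40% at 20 µM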;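 also: plate controls were DMSO wells for no effect and DEVD-CHO caspase inhibitor control wells for full effect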
# Rh110 interf inh = Rh110 signal interference in Apaf-1 inhibitor counter-screen. shares compounds with Apaf-1 inh. AID 504615. 1,800 tested, under 10 active. activation (fluorescence interference), % at 20 µM. Rh110 fluorescence interference, quenched caspase reaction;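 active = signal rise of 40% or more at 20 µM, treated as a fluorescence artifact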
# Apaf1 inh interf = Apaf-1 inhibitor counter-screen fluorescence artifact. shares compounds with Apaf-1 inh. fluorescence interference counterscreen, Apaf-1 assay format. IC50, µM. 460 tested, under 10 active
# Rin1-Abl confirm = Rin1-Abl interaction inhibition confirmation; TR-FRET Rin1-Abl binding, purified proteins; AID 602124; inhibition, % at 7.35 µM; 1,300 compounds, 49% hits; shares compounds with Rin1 Abl inh; in the data active = inhibition above about 6.5%
# GFP quencher = quenches GFP fluorescence, counter-screen for Rin1-Abl inhibitors; shares compounds with Rin1 Abl inh; inhibitors/quenchers counterscreen; inhibition, % at 6.75 µM; 1,300 compounds, 8.5% hits; AID 602125; in the data active = inhibition above about 6.5%;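 also: ABL1-eGFP fusion protein alone without its partner RIN1-SBP; 0% = protein with vehicle and 100% = wells lacking protein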
# GFP quench DR = counter-screen for Rin1-Abl inhibitors: GFP quenchers, dose response; shares compounds with Rin1 Abl inh; GFP fluorescence interference/quenching counterscreen; IC50, µM; 230 tested, under 10 active;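 also: ABL1-eGFP fusion protein alone without its RIN1 binding partner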
# * marks the source's active call; other numbers are inactive results; x = no result given; ! = not active in a repeat. Shown are actives, neighbours in structure and some others; about 2.2% of the full set was active somewhere. Unless noted, no rule for the calls is given here.
SMILES,PAD4 inh,Rin1 Abl inh,UBC9 SUMO inh,GSTO1 inh,Apaf-1 inh,UBC13 inh,Rin1-Abl confirm,GFP quencher,others
COc1ccc2c(c1)CC1(CN2C)C(=O)NC(=O)N(CCc2ccccc2)C1=O (configuration not stated),-5.0,-1.2,-3.7,24.6,17.8,-18.6,x,x,
C[C@]12CCC3C(CC[C@H]4C[C@H](O)CC[C@]34C)C1C[C@H](O)[C@H]2O (some centres not stated),x,-1.7,x,x,x,x,x,x,
Oc1ccc2c3c1O[C@H]1[C@@H](O)CC[C@@]4(O)[C@@H](C2)N(CC2CCC2)CC[C@]314,-4.4,11.2*!,x,-3.1,-10.7,12.5,-1.6,-1.5,
NCCc1cc(O)c(O)cc1O,x,38.8*,x,x,x,x,40.5*,8.7*,
CCOCCCn1c(N)c(C(=O)Nc2sc3c(c2C(=O)OC)CCCC3)c2nc3ccccc3nc21,1.1,22.1*,99.3,1.0,-0.7,4.1,-0.4,-0.8,
COc1ccc(C(=O)C2CCCN(Cc3cnc(C)s3)C2)c(OC)c1 (configuration not stated),-4.0,9.9*,14.8,1.6,-5.3,-17.2,-1.1,0.4,
O=C1NC2NC(=O)N([N+](=O)[O-])C2N1 (configuration not stated),-3.1,8.7*,25.2,-7.3,-2.7,2.3,8.6*,-0.4,
O=c1c2ccccc2nc(SCC2CCCCO2)n1-c1ccccc1 (configuration not stated),-2.7,2.2,5.3,2.9,10.3,6.0,x,x,
CCC(C)N1C(=O)NC(=O)C2(Cc3c(ccc4ccccc34)N(C)C2)C1=O (configuration not stated),-4.0,0.2,29.2,18.9,64.8*,-15.2,x,x,Apaf-1 inh conf2=30.3;Rh110 interf inh=3.9
COC(=O)C1=C(c2c(C)noc2C)C[C@@H]2CC[C@H]1N2C(=O)NC1Cc2ccccc2C1,2.4,5.9,x,x,3.6,-17.8,x,x,
CCc1nnc(NC(=O)CCc2nc(C3=CCN(C)CC3)no2)s1,-1.7,63.1*,3.4,-19.0,1.6,-0.5,62.2*,2.2,GFP quench DR=>67.5
CCCCCc1cc(O)c2c3c(c(=O)oc2c1)CN(C)CC3,-3.1,8.0*,-7.1,-5.5,12.3,31.2,-4.0,-1.2,
COC(=O)C1=C(c2ccccc2OCc2ccccc2)C[C@@H]2CC[C@H]1N2C(=O)NCc1ccc(OC)c(OC)c1,-1.4,1.9,x,x,19.1,15.9,x,x,
CC(C)NP(=O)(NC(C)C)OP(=O)(NC(C)C)NC(C)C,-0.7,0.9,x,2.4,6.5,-0.2,x,x,
CCOC(=O)c1ccc(NC(=O)NC2CC3CCC(C2)N3)cc1 (configuration not stated),2.3,18.4*,-4.6,-3.0,-7.0,0.7,25.9*,0.0,GFP quench DR=>67.5
C[C@](N)(CCP(=O)(O)O)C(=O)O,-8.0,-6.1,x,-4.7,-13.2,5.0,x,x,
C[C@]12CCC3[C@@H](CC[C@H]4C[C@@H](O)CC[C@]34C)C1CCC2=O (some centres not stated),3.5,2.4,-0.5,0.7,-0.9,4.0,x,x,
CCOC(=O)C(C)Oc1cc(C)cc2oc(=O)c3c(c12)CCCC3 (configuration not stated),-0.2,4.7,10.6,-1.7,12.7,0.9,x,x,
CCOC(=O)c1c(NC(NC(=O)CF)C(Cl)(Cl)Cl)sc2c1CCCC2 (configuration not stated),0.9,1.0,-5.4,3.7,13.4,1.8,x,x,
Oc1ccccc1/C=N/NP(=S)(c1ccccc1)c1ccccc1,0.0,0.8,-28.1,-6.4,11.7,-5.6,x,x,
Cc1c(C)c2ccc(OCC(=O)N3C[C@H]4C[C@@H](C3)c3cccc(=O)n3C4)cc2oc1=O,-4.9,3.7,33.8,-3.1,-3.0,12.4,x,x,
O=c1[nH]c2ccccc2n1C1CCN(C(c2ccnc3ccccc23)c2nnnn2-c2ccc3c(c2)OCCO3)CC1 (configuration not stated),x,44.8*,x,x,x,x,32.2*,-0.4,GFP quench DR=>67.5
COc1ccc(-n2nnnc2C(CCSC)N2CCC(n3c(=O)[nH]c4ccccc43)CC2)cc1 (configuration not stated),x,12.6*,x,x,x,x,8.2*,-1.4,
Cc1cccc(C)c1N1CCN(c2c(C)cccc2C)CC1,x,0.5,0.5,x,-3.8,4.1,x,x,
CCCNC(=O)c1c(N)n(CC2CCCO2)c2nc3ccccc3nc12 (configuration not stated),-19.3,3.2,101.5*,35.1*,92.6*,-0.3,x,x,Apaf-1 inh conf2=44.3*;Rh110 interf inh=8.3;Apaf1 inh interf=>100
SMILES,PAD4 inh,Rin1 Abl inh,UBC9 SUMO inh,GSTO1 inh,Apaf-1 inh,UBC13 inh,Rin1-Abl confirm,GFP quencher,others
COc1ccc(C(c2nnnn2-c2ccc3c(c2)OCCO3)N2CCC(n3c(=O)[nH]c4ccccc43)CC2)cc1 (configuration not stated),x,6.9,x,x,x,x,x,x,
Oc1ccc(/C=N/NP(=S)(c2ccccc2)c2ccccc2)c(O)c1O,1.2,16.3*,14.2,37.0*,17.6,-12.1,9.0*,5.3,
COc1ccc2nc(NC(=O)CCc3nc(C4=CCN(C)CC4)no3)sc2c1,-1.8,75.2*,-1.9,-2.9,17.6,-8.9,80.0*,-0.8,GFP quench DR=>67.5
CCn1nc(/C=C/c2ccccc2)nc2c(=O)n(C)c(=O)nc1-2,x,25.8*,98.6*,x,98.8*,-248.0,39.6*,2.0,Apaf-1 inh conf2=100.3*;Rh110 interf inh=9.2;Apaf1 inh interf=>100;GFP quench DR=>67.5
C[C@]12CCC3C(C(=O)C[C@H]4C[C@@H](O)CC[C@]34C)C1CCC2=O (some centres not stated),-6.4,21.0*,x,x,0.4,14.5,20.5*,-1.3,GFP quench DR=>67.5
N#Cc1ccc(NC(=O)CN2CCN(C(=O)c3cccs3)CC2)cc1Cl,x,2.6,x,x,8.8,3.6,x,x,
C=CCN1CC[C@]23c4c5ccc(O)c4OC2[C@H](O)CC[C@@]3(O)[C@H]1C5 (some centres not stated),-7.3,-2.0,x,x,-2.0,-2.3,x,x,
COC(=O)C1=C(c2c(C)noc2C)C[C@@H]2CC[C@H]1N2C(=O)NCc1ccco1,0.0,1.0,x,x,4.6,-8.6,x,x,
